# An excerpt weighted towards active compounds, which were near 2.1% of everything screened.
# MIN6 prolif: MIN6 beta-cell proliferation induction; proliferation, % at 10 µM; 0.29% of 330,000 active; MIN6 cells proliferation, ATPlite luminescence, 48 h; cells starved in 0.2% serum; 100% = growth in 10% serum;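 active means compounds whose signal lies at least 3.5 SD above the mean of all wells on their plate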
# NOD2-RIPK2 inh: inhibitors of human NOD2-RIPK2 interaction; 0.38% of 360,000 active; O43353; inhibition, % at 4.98 µM; CHO BLA complementation NOD2-RIPK2, CCF4 ratio; in the data active means inhibition above about 21%
# TLR9-MyD88 inh: TLR9-MyD88 interaction inhibition; 0.21% of 340,000 active; Q9NR96+Q99836; CHO BLA complementation TLR9-MyD88, CCF4 FRET ratio; AID 504734; inhibition, % at 4.98 µM;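 active means inhibition above the mean over all tested compounds plus 3 SD, cut at about 21% in these data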
# MC4R ag barr: human MC4R agonism via beta-arrestin | activation, % at 8.9 µM | AID 540308 | U2OS MC4R beta-arrestin complementation, luminescence; percent of melanotan II response, DMSO zero | 0.98% of 360,000 active | P32245;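 active means activation above a per-plate cutoff, the mean activation of sample wells on that plate plus 3 SD, cut at about 8% in these data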
# MC4R antagonist: human MC4R antagonism in cAMP assay | P32245 | MC4R-expressing cells, MTII-stimulated cAMP, LANCE TR-FRET | inhibition, % at 6.5 µM | 0.48% of 360,000 active | AID 540295;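 active means inhibition above its plate's cutoff, the mean of tested wells on that plate plus 3 SD, cut at about 29% in these data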
#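 System: U2OS-MC4R stable cell line; Technique: Eu-cAMP/anti-cAMP TR-FRET, emission 671 nm; Repeats: single well per compound; Also added: Melanotan II; Dosing: one concentration, 6.5 µM nominal; Schedule: 30-min compound, 1-h challenge, 1-h detection, room temperature.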
# TLR4 MyD88 comp: inhibitors of human TLR4-MyD88 binding; O00206+Q99836; HeLa CL3-4 TLR4/MyD88 BLA complementation, FRET ratio; inhibition, % at 8.4 µM; 0.18% of 200,000 active; in the data active means inhibition above about 25%
# U2OS cAMP counter: nonselective cAMP signaling inhibitor, MC4R antagonist counter-screen | shares compounds with MC4R antagonist | parental U2OS, forskolin cAMP, LANCE TR-FRET | inhibition, % at 6.5 µM | 26% of 1,600 active | AID 602193;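 active means mean inhibition over triplicates above the low-control well mean plus 3 SD, set per campaign, cut at about 13% in these data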;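 further: signal is single emission at 671 nm which falls as cellular cAMP rises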
# MC4R cAMP antag: human MC4R cAMP antagonism confirmation; shares compounds with MC4R antagonist; MC4R-expressing cells, MTII-stimulated cAMP, TR-FRET; inhibition, % at 6.5 µM; 27% of 1,600 active; in the data active means inhibition above about 29%
# Hits are given with their value; i = inactive; nt = no result shown.
SMILES,MIN6 prolif,NOD2-RIPK2 inh,TLR9-MyD88 inh,MC4R ag barr,MC4R antagonist,TLR4 MyD88 comp,U2OS cAMP counter,MC4R cAMP antag
CCOC(=O)CC(NC(=O)Cn1nnc(-c2ccccc2F)n1)c1ccc(OC)cc1 (configuration not stated),i,i,i,i,30,i,i,i
COc1ccc(C(=O)CCN2CCCCCC2)cc1,i,i,i,i,40,i,15,i
CN1C/C(=C/c2ccncc2)C(=O)/C(=C/c2ccncc2)C1,i,i,i,i,i,nt,nt,nt
O=S1(=O)N=C(N/N=C/c2cccs2)c2ccccc21,i,i,i,i,i,nt,nt,nt
COc1ccc(CCNC(=O)C2(C)CCC(=O)N2Cc2ccc(F)cc2Cl)cc1OC (configuration not stated),i,i,i,i,39,nt,i,i
Cc1nc2ccc(NC(=O)c3ccc(S(=O)(=O)N(C)c4ccccc4)cc3)cc2s1,i,i,i,i,30,i,27,i
C/C(N)=C(/C#N)C(=O)COc1ncnc2ccccc12,i,i,i,i,i,i,nt,nt
CCN(CC)C(=O)C(=O)Nc1ccc(Oc2ccccc2)cc1,i,i,i,i,32.5,i,i,i
Fc1ccc(NC(=S)Nc2ccc3nccnc3c2)cc1,i,i,i,i,36,i,i,i
N=c1c2c(-c3ccccc3)c(-c3ccccc3)n(Cc3ccccc3)c2ncn1CCCn1ccnc1,i,i,i,i,29,i,i,35
Oc1cccc(C=NN=C2c3ccccc3-c3ccccc32)c1,nt,i,i,i,i,nt,nt,nt
COc1ccc(CCN2CC(C(=O)N(C)CCc3cn[nH]c3)CCC2=O)cc1 (configuration not stated),i,i,i,i,i,nt,nt,nt
CC(C)(C)OC(=O)C[C@@H]1C/C=C\C[C@@H](CC(=O)N(CCO)Cc2ccccc2)C(=O)N[C@@H](c2ccccc2)COC1=O,i,i,i,i,i,nt,nt,nt
CCCN(C(=O)c1ccc([N+](=O)[O-])c(C)c1)c1c(N)n(Cc2ccccc2)c(=O)[nH]c1=O,i,i,i,i,i,nt,nt,nt
O=C(Nc1ccccc1F)C1CCN(S(=O)(=O)c2cccnc2)CC1,i,i,i,i,i,nt,nt,nt
CCN(CC)S(=O)(=O)c1ccc(OC)c(NC(=O)Cn2cnc3c2c(=O)n(C)c(=O)n3C)c1,i,i,i,i,33,i,i,i
CCc1ccc(-c2nc3ccc(Br)cc3c(C(=O)O)c2C)s1,i,i,i,i,133,nt,102,182
CNC(=O)C(C)c1ncc(C(F)(F)F)cc1Cl (configuration not stated),i,i,i,i,31,i,i,i
CCn1c(=O)c2c(nc3n2CCCN3c2cccc(C)c2)n(C)c1=O,i,i,i,i,i,nt,nt,nt
COc1ccc(OC)c(-c2cc(C(=O)Nc3c(C)nn(Cc4ccc(Cl)cc4)c3C)no2)c1,i,i,i,i,i,i,nt,nt
O=C(NC1CCSC1=O)C1CC(=O)N(c2ccc(F)cc2)C1 (configuration not stated),i,i,i,i,i,nt,nt,nt
O=c1n(Cc2ccccc2)nc2n1-c1ccccc1SC2,i,i,i,i,i,nt,nt,nt
COc1ccc(C2=NOC3(CC(=O)N(c4ccc(F)cc4)C3=O)C2)cc1 (configuration not stated),i,i,i,i,29,nt,i,i
Cc1ccc(-c2csc3nc(C)n(N)c(=O)c23)o1,i,i,i,i,i,i,nt,nt
C=CCNC(=S)N/N=C/c1ccc(-c2cc(Cl)ccc2Cl)o1,i,i,i,i,i,i,nt,nt
SMILES,MIN6 prolif,NOD2-RIPK2 inh,TLR9-MyD88 inh,MC4R ag barr,MC4R antagonist,TLR4 MyD88 comp,U2OS cAMP counter,MC4R cAMP antag
CCn1nc(C)c(C2C(C#N)=C(N)Oc3n[nH]c(C)c32)c1C (configuration not stated),i,i,i,i,31,i,i,i
Cc1ccc(S(=O)(=O)N(C)C[C@@H]2OCCCC[C@@H](C)Oc3ccc(NS(=O)(=O)c4c(C)noc4C)cc3C(=O)N([C@H](C)CO)C[C@@H]2C)cc1,nt,i,i,i,34.3,nt,i,i
COc1cc(CN2C[C@@H](CO)O[C@@H](n3cnc4c(NCCCO)ncnc43)C2)cc(OC)c1OC,nt,i,nt,i,i,nt,nt,nt
c1ccc(Cn2c(CNc3nc4ccccc4n3CCN3CCCCC3)nc3ccccc32)cc1,i,i,i,i,29,i,i,i
CCOC(=O)Cn1c(COc2ccccc2OC)[n+](C)c2ccccc21,i,i,nt,i,i,nt,nt,nt
COC(=O)c1ccc2c(=O)[nH]c(COC(=O)c3c(-c4ccccc4Cl)noc3C)nc2c1,i,i,i,i,29,nt,i,i
CC(C)C1C(=O)N(Cc2cn(CCC3OCCCO3)nn2)CCS(=O)(=O)N1Cc1ccc(-c2ccc(Cl)c(Cl)c2)cc1 (configuration not stated),nt,i,i,i,i,nt,nt,nt
CNC(=O)c1c(NC(=O)C2=COCCO2)sc2c1CCCC2,i,i,i,i,i,nt,nt,nt
Cc1cnc(C(=O)OCC(=O)c2ccc(Br)s2)cn1,i,i,i,i,30,nt,13,i
CCOc1c2ccc(C(=O)NCc3ccc(C)cc3)cc2nn1CCOC,i,i,i,i,i,i,nt,nt
CCNC(=O)Cn1cc(C(F)(F)F)cc(Cl)c1=O,i,i,i,i,30,nt,i,i
CC1(C)Cc2c(c(N3CCOCC3)nc3sc4c(NCC5CCCO5)nnnc4c23)CS1 (configuration not stated),i,i,i,i,31,nt,i,i
Cc1cccc(C)c1NC(=O)C1(C)CCC(=O)N1c1cc(C(C)(C)C)nn1C (configuration not stated),nt,i,nt,nt,nt,nt,nt,nt
CCOc1ccccc1NC(=S)NCc1cccn1C,i,i,i,i,i,i,nt,nt
CCOc1ccc(NC(=O)CSc2nnnn2C2CCCC2)cc1,i,i,i,i,i,nt,nt,nt
Cc1ccc(CN2CCN(Cc3ccc4cccc(F)c4n3)CC2CCO)cc1 (configuration not stated),i,i,i,i,i,nt,nt,nt
COc1ccccc1-n1cc(CN2CCCC(CO)(Cc3cccc(Cl)c3)C2)cn1 (configuration not stated),i,i,i,i,i,i,nt,nt
CC(C)C1CC(CCNCc2ccc3c(c2)OCO3)(c2ccccc2)CCO1 (configuration not stated),i,i,i,i,34,nt,i,41
CCOC(=O)C(C)(C)N(Cc1ccc(C)cc1)S(=O)(=O)c1ccc(Cl)c([N+](=O)[O-])c1,i,i,i,i,31,i,20,52
CCOC(=O)Cn1ccc(NC(=O)c2ccc(F)cc2)n1,i,i,i,i,i,nt,nt,nt
O=C(c1ccco1)N1CCN(Cc2cc(=O)c(OCc3ccc([N+](=O)[O-])cc3)co2)CC1,i,i,i,i,i,nt,nt,nt
CCOC(=O)c1cc(-c2ccccc2)sc1NC(=O)CC,i,i,i,i,i,i,nt,nt
CS(=O)(=O)c1ccc(C(=O)OCC(=O)NC(=O)C2COc3ccccc3O2)cc1[N+](=O)[O-] (configuration not stated),i,i,i,i,30.8,nt,i,i
